The subject of assay [1] is Haemophilus influenzae. Briefly: Antibacterial activity against nontypeable beta-lactamase-negative ampicillin-resistant Haemophilus influenzae 4437. In kind it is functional. Summed up: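 MIC by CLSI broth dilution in Haemophilus Test Medium, inoculum 10^5 CFU/ml, tested in duplicate. β-lactamase production checked by nitrocefin test.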
Assay [2] deals with Haemophilus influenzae. Briefly: Antibacterial activity against nontypeable beta-lactamase-negative ampicillin-resistant Haemophilus influenzae 4437 infected in mouse ddY assessed as decrease in viable bacterial count at 40 mg/kg, po bid for 3 days. It counts as functional. Summed up: (§1)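 Male ddY SPF mice, 6 weeks old, with a tube placed into the main bronchus 7 days before intratracheal challenge under pentobarbital. Drug given in DMSO orally twice daily from 24 h post-infection for 3 days. Mice killed 12 h after the last dose. Lungs homogenized in 1.0 ml PBS, serially diluted and plated on chocolate agar overnight at 37°C, 5% CO2. Four experiments.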

Assay [3] concerns Haemophilus influenzae. Kind of assay: Antibacterial activity against nontypeable beta-lactamase-negative ampicillin-resistant Haemophilus influenzae 4437 infected in mouse ddY assessed as decrease in viable bacterial count at 100 mg/kg, po bid for 3 days. It counts as functional. In a few lines:
as §1

Assay [4] has as its system Mus musculus. Briefly: Antiinflammatory activity against nontypeable beta-lactamase-negative ampicillin-resistant Haemophilus influenzae 4437 infected in mouse ddY assessed as decrease in total cell count in bronchoalveolar lavage fluid at 40 mg/kg, po bid for 3 days. In kind it is functional, organism-based. On the set-up: dose 40 mg/kg. The note with it: Lung. Summed up:
(§2)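 Intubated ddY mice challenged intratracheally, then dosed orally twice daily from 24 h for 3 days and lavaged 12 h after the last dose (3 × 1.0 ml saline, pooled). Total cells counted with Turk stain. Differentials counted on 100 cytocentrifuged cells stained with Diff-Quick. Four experiments.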

Assay [5] relates to Mus musculus. Briefly: Antiinflammatory activity against nontypeable beta-lactamase-negative ampicillin-resistant Haemophilus influenzae 4437 infected in mouse ddY assessed as decrease in total cell count in bronchoalveolar lavage fluid at 100 mg/kg, po bid for 3 days. It counts as functional, organism-based. Further details: dose 100 mg/kg. The note with it: Lung. In a few lines: as §2

For assay [6], the system named is Mus musculus. Kind of assay: Antiinflammatory activity against nontypeable beta-lactamase-negative ampicillin-resistant Haemophilus influenzae 4437 infected in mouse ddY assessed as decrease in neutrophil count in bronchoalveolar lavage fluid at 40 mg/kg, po bid for 3 days. It counts as functional, organism-based. On the set-up: dose 40 mg/kg. The note with it: Lung. In a few lines: as §2

Assay [7] deals with Mus musculus. Kind of assay: Antiinflammatory activity against nontypeable beta-lactamase-negative ampicillin-resistant Haemophilus influenzae 4437 infected in mouse ddY assessed as decrease in neutrophil count in bronchoalveolar lavage fluid at 100 mg/kg, po bid for 3 days relative to control. In kind it is functional, organism-based. On the set-up: dose 100 mg/kg. The conditions noted are these: Lung. In a few lines: as §2

Assay [8] concerns Mus musculus. Kind of assay: Antiinflammatory activity against nontypeable beta-lactamase-negative ampicillin-resistant Haemophilus influenzae 4437 infected in mouse ddY assessed as decrease in IL1-beta level in bronchoalveolar lavage fluid at 100 mg/kg, po bid for 3 days relative to control. In kind it is functional, organism-based. Further details: dose 100 mg/kg. The conditions noted are these: Lung. In a few lines:
(§3)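 Intubated ddY mice challenged intratracheally, then dosed orally twice daily from 24 h for 3 days and killed 12 h after the last dose. BAL done with 3 × 1.0 ml saline, pooled per animal. MIP-2 and IL-1β in BAL fluid measured by mouse ELISA kits. Four experiments.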

Assay [9] deals with Mus musculus. Kind of assay: Antiinflammatory activity against nontypeable beta-lactamase-negative ampicillin-resistant Haemophilus influenzae 4437 infected in mouse ddY assessed as decrease in MIP-2 level in bronchoalveolar lavage fluid at 40 mg/kg, po bid for 3 days relative to control. It counts as functional, organism-based. Further details: dose 40 mg/kg. The conditions noted are these: Lung. In a few lines:
as §3

The subject of assay [10] is Mus musculus. Kind of assay: Antiinflammatory activity against nontypeable beta-lactamase-negative ampicillin-resistant Haemophilus influenzae 4437 infected in mouse ddY assessed as decrease in MIP-2 level in bronchoalveolar lavage fluid at 100 mg/kg, po bid for 3 days relative to control. Further details: dose 100 mg/kg. It counts as functional, organism-based. The note with it: Lung. Summed up: as §3

In assay [11] the test system is Mus musculus. Briefly: Antiinflammatory activity against nontypeable beta-lactamase-negative ampicillin-resistant Haemophilus influenzae infected in mouse ddY assessed as inflammatory changes in lung at 40 mg/kg, po bid for 3 days relative to control. In kind it is functional, organism-based. Further details: dose 40 mg/kg. Summed up: (§4)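 Intubated ddY mice challenged intratracheally, then dosed orally twice daily for 3 days. Lungs fixed in 10% buffered formalin, stained with hematoxylin and eosin, and examined at ×200 for inflammatory cell infiltration of alveoli and bronchioles.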

For assay [12], the system named is Mus musculus. Briefly: Antiinflammatory activity against nontypeable beta-lactamase-negative ampicillin-resistant Haemophilus influenzae infected in mouse ddY assessed as inflammatory changes in lung at 100 mg/kg, po bid for 3 days relative to control. It counts as functional, organism-based. Further details: dose 100 mg/kg. Summed up:
as §4

Assay [13] has as its system Haemophilus influenzae. Briefly: Antibacterial activity against macrolide-resistant Haemophilus influenzae 4437 infected in NCI-H292 cells assessed as decrease in viable bacterial count at 64 ug/ml by 3-h invasion assay. It counts as functional, organism-based. Summed up: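 NCI-H292 cells in RPMI 1640 with 10% FBS, seeded at 5 × 10^5/well, then held in 0.5% FBS for 24 h at confluence. Infected with 10 µl of about 6 × 10^6 CFU/ml bacteria for 3 h at 37°C, 5% CO2. Washed, then gentamicin 200 µg/ml with drug for 2 h. Lysed in 1% Triton X-100; intracellular CFU counted on chocolate agar. Three experiments.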

Assay [14] has as its system Mus musculus. Kind of assay: Antiinflammatory activity against nontypeable beta-lactamase-negative ampicillin-resistant Haemophilus influenzae 4437 infected in mouse ddY assessed as decrease in IL1-beta level in bronchoalveolar lavage fluid at 40 mg/kg, po bid for 3 days relative to control. The conditions noted are these: Lung. It counts as functional, organism-based. On the set-up: dose 40 mg/kg. Summed up:
as §3

Converted amounts (≈) assume the structure as drawn. The source made the active and inactive calls. The rule behind the calls is not given here.

The source of these data is ChEMBL document CHEMBL1212794, “Efficacy of clarithromycin against experimentally induced pneumonia caused by clarithromycin-resistant Haemophilus influenzae in mice” (2010).

As for `CC1(C)S[C@@H]2[C@H](NC(=O)[C@H](N)c3ccccc3)C(=O)N2[C@H]1C(=O)O` [AMPICILLIN], in the assay with Haemophilus influenzae [1], the MIC was 16 µg/mL (≈ 45.8 µM).
`CC[C@H]1OC(=O)[C@H](C)[C@@H](O[C@H]2C[C@@](C)(OC)[C@@H](O)[C@H](C)O2)[C@H](C)[C@@H](O[C@@H]2O[C@H](C)C[C@H](N(C)C)[C@H]2O)[C@](C)(OC)C[C@@H](C)C(=O)[C@H](C)[C@@H](O)[C@]1(C)O` [CLARITHROMYCIN]: the MIC in the assay on Haemophilus influenzae [1] stood at 64 µg/mL (≈ 85.6 µM). Besides, the log10CFU/ml in the assay on Haemophilus influenzae [2] is 5.8; with Haemophilus influenzae [3], 4.6. Further, the outcome in the assay with Mus musculus [4], in the assay with Mus musculus [5], with Mus musculus [6], in the assay with Mus musculus [7], in the assay with Mus musculus [8] and in the assay with Mus musculus [9] was Active. The outcome in the assay on Mus musculus [10], with Mus musculus [11], in the assay on Mus musculus [12], with Haemophilus influenzae [13] and with Mus musculus [14] was Active.
